# NRP1-CendR mod = modulators of CendR peptide binding to NRP-1, primary screen, biochemical, fluorescence polarization, uHTS | inhibition, % at 25 µM | AID 602438, 2012 | FAM-RPARPAR peptide binding to NRP-1 | Neuropilin-1 (Homo sapiens), O14786 | 360,000 tested, 0.85% active;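 active means inhibition or corrected inhibition above about 18%, plus a signal ratio from 0.5 to 1.5, limit read from the data, passing the limit was not always enough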
# PLC-gamma1 inh = PLC-gamma1 enzyme inhibitors, primary screen, biochemical, fluorescence, purified enzyme. fluorogenic substrate. inhibition, % at 12.2 µM. 370,000 tested, 0.84% active; in the data active means inhibition above about 9.5%
# Target sequence (P19174 whole entry, looked up): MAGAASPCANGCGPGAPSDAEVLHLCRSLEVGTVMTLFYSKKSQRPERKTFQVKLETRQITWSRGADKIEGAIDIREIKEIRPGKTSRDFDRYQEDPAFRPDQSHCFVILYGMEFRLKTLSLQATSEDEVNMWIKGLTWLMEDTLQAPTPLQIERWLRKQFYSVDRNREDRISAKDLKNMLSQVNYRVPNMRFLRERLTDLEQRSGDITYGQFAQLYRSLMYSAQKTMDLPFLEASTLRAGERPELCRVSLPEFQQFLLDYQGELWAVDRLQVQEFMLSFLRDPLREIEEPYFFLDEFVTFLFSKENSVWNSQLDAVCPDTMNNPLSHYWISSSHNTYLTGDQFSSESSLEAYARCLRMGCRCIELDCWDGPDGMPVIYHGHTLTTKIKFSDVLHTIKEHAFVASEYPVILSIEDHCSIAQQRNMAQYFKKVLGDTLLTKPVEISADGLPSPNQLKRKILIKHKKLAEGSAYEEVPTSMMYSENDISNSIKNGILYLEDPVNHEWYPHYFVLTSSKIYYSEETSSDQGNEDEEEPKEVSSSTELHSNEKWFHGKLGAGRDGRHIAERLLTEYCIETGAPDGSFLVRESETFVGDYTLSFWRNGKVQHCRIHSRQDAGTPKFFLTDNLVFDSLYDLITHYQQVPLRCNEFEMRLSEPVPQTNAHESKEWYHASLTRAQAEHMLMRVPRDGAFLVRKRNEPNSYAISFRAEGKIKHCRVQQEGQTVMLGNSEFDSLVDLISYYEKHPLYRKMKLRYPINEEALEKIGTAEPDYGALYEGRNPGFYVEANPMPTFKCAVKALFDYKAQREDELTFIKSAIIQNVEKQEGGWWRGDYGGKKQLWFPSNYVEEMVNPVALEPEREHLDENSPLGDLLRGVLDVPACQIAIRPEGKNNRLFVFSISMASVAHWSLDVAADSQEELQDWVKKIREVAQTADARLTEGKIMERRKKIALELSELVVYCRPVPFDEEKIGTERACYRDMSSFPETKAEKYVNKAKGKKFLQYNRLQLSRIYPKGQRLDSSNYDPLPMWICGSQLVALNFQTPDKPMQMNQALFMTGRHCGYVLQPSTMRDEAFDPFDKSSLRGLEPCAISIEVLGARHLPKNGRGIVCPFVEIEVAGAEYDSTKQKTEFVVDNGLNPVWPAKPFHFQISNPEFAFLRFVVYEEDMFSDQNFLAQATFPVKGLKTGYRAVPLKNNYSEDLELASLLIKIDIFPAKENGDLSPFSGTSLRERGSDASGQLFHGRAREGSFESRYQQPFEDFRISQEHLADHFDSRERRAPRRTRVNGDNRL
# PLCb3 inh = human PLC-beta3 inhibitors, primary screen, biochemical, fluorescence; 1-phosphatidylinositol 4,5-bisphosphate phosphodiesterase beta-3 (Homo sapiens), Q01970; Purified PLC-beta3, fluorogenic substrate; inhibition, % at 12.2 µM; 370,000 tested, 0.18% active; AID 720704, 2013; in the data active means inhibition above about 11%;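 further: 0% = median of compound wells on plate and 100% = full blocker control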
# DDE Tn7 FP inh = inhibitors of Tn7 peptide binding to fibrin DD(E), primary screen, biochemical, fluorescence polarization, human fibrin, Tn7 probe. FP displacement of FITC-Tn7 peptide from fibrin DD(E); 0% = median of compound wells per plate. inhibition, % at 8.3 µM. 370,000 tested, 0.13% active. AID 720508, 2013;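 active means inhibition above the mean of compounds falling within the control limits plus 3 SD of them, cut at about 14% in these data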;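 further: 0% = plate median of compound wells and 100% = 10 µM Aha-Tn7 peptide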
#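 Assay system: Human clot-derived fibrin DD(E) complex | Buffer or medium: Tris/NaCl/CaCl2 buffer, pH 7.8 | Repeats: One replicate per compound | Benchmarks: Aha-Tn7 high control | Measure: % inhibition scaled between sample-field median and high-control FP | Schedule: 10 min plus 3 h, room temperature | Signal: Fluorescence polarization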
# DDE Tn6 FP inh = inhibitors of Tn6 peptide binding to fibrin DD(E), primary screen, biochemical, fluorescence polarization, human fibrin, Tn6 probe; 370,000 tested, 0.21% active; Fibrin DD(E) TRITC-Tn6 fluorescence polarization displacement; inhibition, % at 8.3 µM; AID 720509, 2013;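 active means inhibition above a per-campaign cutoff: mean of compounds within control limits plus 3 SD, cut at about 15% in these data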;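 further: 0% = median of all compound wells on the plate and 100% = blocking peptide control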
# proKLK7 act = proKLK7 zymogen activators, primary screen, biochemical, fluorescence intensity | activation, % at 7 µM | 370,000 tested, 0.9% active | purified proKLK7, EDANS-DABCYL substrate fluorescence; 100% is mature enzyme control, 0% vehicle | AID 652039, 2013;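 active means activation above the mean of all tested compounds plus 3 SD, computed per campaign excluding outliers beyond control limits, cut at about 13% in these data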
# proKLK7 act conf = proKLK7 zymogen activators, confirmation, biochemical, fluorescence intensity, triplicate | shares compounds with proKLK7 act | purified proKLK7, EDANS-DABCYL substrate fluorescence; scaled: vehicle 0, mature enzyme 100 | activation, % at 7 µM | 3,200 tested, 68% active;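 active means activation, as change over the incubation, above the mean of all tested compounds plus 3 SD, cut at about 13% in these data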
# EDANS interfere = EDANS-DABCYL substrate optical interference, artefact control for kallikrein-7 zymogen activator project, biochemical, fluorescence intensity, high throughput; no enzyme, 4 h; solvent 0%, active enzyme control 100%; AID 686952, 2013; 3,200 tested, 80% active; activation, % at 7 µM; shares compounds with proKLK7 act;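 active means activation above the all-compound mean plus 3 SD, ignoring values outside control-based bounds, cut at about 4.8% in these data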;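 further: value is the 4 h activation minus the activation read at time zero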
# Starred values were filed as active, the others as inactive; i = inactive; x = not tested or not shown. An excerpt weighted towards active compounds, which were near 3% of everything screened.
SMILES,NRP1-CendR mod,PLC-gamma1 inh,PLCb3 inh,DDE Tn7 FP inh,DDE Tn6 FP inh,proKLK7 act,proKLK7 act conf,EDANS interfere
COC(=O)c1ccc(-c2ccc3c(c2)[C@]2(CCC[C@@H](O)[C@@H]2NC(=O)CCc2ccccc2)C(=O)N3Cc2ccccc2)cc1,x,-27.6,-53.4,7.0,-5.1,-7.7,x,x
Cn1ccnc1C(=O)O[C@@H]1CCC[C@@]2(C(=O)N(Cc3ccccc3)c3ccccc32)[C@H]1NC(=O)CCc1ccccc1,x,-2.7,2.6,-0.6,11.4,0.3,x,x
C=C1CCN([C@@H](CC(C)C)C(=O)NCc2ccc(Cl)cc2)S(=O)(=O)c2ccccc21,17.8,-1.3,0.3,-1.1,5.8,0.5,x,x
COC(=O)c1cc(-c2ccc(-c3ccccc3)c(F)c2)c(=O)n2c1CCC2,x,-5.4,-8.7,5.0,-1.0,0.3,x,x
O=C(c1cnn2c(C(F)(F)F)cc(-c3cccs3)nc12)N1CCCC1,4.4,-342.9,-479.0,-4.0,-5.3,16.1*,13.0*,14.0*
Cc1nc2ccc(S(=O)(=O)NCC(=O)NCc3ccccc3C)cc2s1,x,-1.0,-0.4,12.8,3.6,0.7,x,x
Cc1c(Cl)c(=O)oc2cc(OCC(=O)N3CCCC(C)C3)ccc12 (stereo unspecified),-10.1,i,i,6.5,1.1,45.0*,70.4*,68.7*
COC(=O)C1CN(Cc2ccccc2)CCS(=O)(=O)N1Cc1ccccc1F (stereo unspecified),x,-2.6,4.4,1.5,4.0,-0.1,x,x
O=C(CSc1nnc(-c2cccnc2)n1-c1ccccc1)c1ccccc1Cl,x,-1.4,-6.8,-3.5,-4.5,0.7,x,x
COc1ccc(N2C(=O)c3ccccc3NC2c2cccnc2)cc1 (stereo unspecified),13.7,-23.0,-31.5,-10.4,-12.3,0.4,x,x
O=c1c2ccccc2c(/C=N/c2n[nH]c(CCCO)n2)c(O)n1-c1ccccc1Cl,-0.2,-460.1,i,-3.6,-16.9,27.2*,4.7,5.8*
CN(C)c1c(-c2ccccc2)cc(-c2ccccc2)[nH]c1=O,9.7,-125.7,-177.2,-1.5,0.0,15.6*,2.1,4.9*
CCN(CC)CCCNc1oc(-c2cccc(Cl)c2)nc1C#N,1.2,i,i,-0.8,-1.4,41.4*,8.8,18.1*
COc1cccc(OCC(=O)N2CCC3(CC2)CC(=O)c2ccccc2O3)c1,-3.2,-11.7,-23.9,7.7,-3.4,1.3,x,x
Cc1cccn2c(=O)c3cc(C(=O)N4CCN(C(=O)c5ccco5)CC4)n(C)c3nc12,2.1,i,i,5.1,-3.0,19.8*,23.4*,34.7*
O=C(CSc1nnc(-c2cnccn2)n1-c1ccccc1)c1ccccc1Br,x,-5.0,1.6,-2.0,6.3,0.4,x,x
COc1ccc(N2CCN(CCCNC(=O)CCc3cccc(F)c3)CC2)cc1,x,0.3,-1.3,3.6,-6.2,0.3,x,x
COc1cc(C2C(C#N)=C(N)OC3=C2C(=O)CC(C)(C)C3)c([N+](=O)[O-])cc1OC (stereo unspecified),7.4,-423.1,-488.5,-6.2,4.4,20.1*,20.6*,18.0*
CNC(=S)NNC(=O)c1cccn(Cc2ccc(Cl)cc2Cl)c1=O,x,-15.1,-15.4,3.5,11.8,15.2*,29.7*,41.6*
Cc1cc(C)cc(NC(=O)O[C@@H]2CC[C@@]34CCCN3C(=O)CCC[C@H]4C2)c1,x,0.2,2.5,-3.0,6.0,x,x,x
CCN1CCN(C(c2cccs2)C(C)NC(=O)c2c(F)cccc2F)CC1 (stereo unspecified),-2.9,-2.0,3.8,-0.2,0.1,-0.1,x,x
C[C@H]1CCCN1c1cccc2c1S(=O)(=O)N(C1CC1)CCCO2,x,-5.0,-5.7,-0.9,7.4,-0.1,x,x
CCOC(=O)c1cc(-c2cccs2)nc2onc(C)c12,4.2,-440.3,i,-1.7,-7.8,18.2*,-166.0,-157.4
O=C1Nc2ccc(S(=O)(=O)NCc3ccccn3)c3cccc1c23,-14.8,i,i,4.4,-5.2,15.8*,72.1*,72.4*
CC1(C)CC(=O)C2=C(C1)N(CCN1CCOCC1)C1=C(C(=O)CC(C)(C)C1)C2c1ccc(Cl)c([N+](=O)[O-])c1,16.0,-4.7,-11.3,-3.2,-5.0,1.7,x,x
SMILES,NRP1-CendR mod,PLC-gamma1 inh,PLCb3 inh,DDE Tn7 FP inh,DDE Tn6 FP inh,proKLK7 act,proKLK7 act conf,EDANS interfere
Cc1nn(-c2ccccc2)c2sc(C(=O)O)cc12,-4.0,-1.5,0.7,-4.7,-0.4,-0.3,x,x
CC(C)(C)c1ccc(C(=O)Nc2cc(Cl)c(Cl)cc2C(=O)O)cc1,x,-0.1,-5.2,-4.6,-8.2,x,x,x
CN1C(=O)C2C(c3ccc(N(C)C)cc3)NN(Cc3ccccc3)C2C1=O (stereo unspecified),-7.6,-10.4,-22.9,5.0,-9.5,15.2*,14.0*,13.2*
COC(=O)C1=C(C(=O)OC)[C@@]2([C@@H](Cc3ccc(C)cc3)Nc3ccccc3)C=C[C@@H]1O2,x,-0.7,-3.5,-4.1,-5.1,x,x,x
CCc1ccc(NC(=O)CCc2c(C)nn(-c3ccc(N4CCOCC4)nn3)c2C)cc1,7.4,-5.3,-12.5,-3.9,-4.9,-0.3,x,x
CC(C)CN(Cc1c(O)ccc2c3c(c(=O)oc12)CCC3)CC(C)C,4.3,-475.2,i,-1.2,2.3,-5.4,x,x
CNC(=S)NNC(=O)c1cccn(Cc2cccc(C(F)(F)F)c2)c1=O,-2.3,-12.4,-24.7,2.9,-6.9,28.1*,89.0*,84.1*
N#CC(C#N)=Cc1c[nH]c(=O)c(C#N)c1Nc1ccccc1,-14.8,i,i,-0.2,4.2,61.8*,63.0*,61.6*
COC(=O)C1CN(Cc2cn(CCOC(C)=O)nn2)CCS(=O)(=O)N1Cc1ccccc1 (stereo unspecified),x,3.5,3.3,3.0,-5.3,0.1,x,x
NNC(=O)c1ccc(CSc2cccc3cccnc23)cc1,2.5,-123.3,-195.5,-1.5,-4.3,12.7*,4.4,-1.1
CNC(=O)[C@@H]1CC=C[C@@H]2CCN(c3ccccc3)C(=O)[C@@H]21,x,1.4,1.9,-2.8,3.3,x,x,x
CCCCN1CCN(C(=O)C2CCCN(C(=O)c3ccc4c(c3)NC(=O)CS4)C2)CC1 (stereo unspecified),x,0.1,2.3,-4.6,-11.0,0.6,x,x
